Screens: PubChem, Johns Hopkins Ion Channel Center
Sampled rows, rich in hits. Any-hit rate of the full collection: about 2.9%.
Kir21 block = inhibitors of mouse Kir2.1 inward-rectifier potassium channel; HEK293-Kir2.1, FluxOR thallium flux fluorescence; active compounds read low; B-score at 10 µM; actives 0.85% (n = 310,000); Inward rectifier potassium channel 2 (Mus musculus), P35561; AID 1672, 2009;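 active means fluorescence ratio B-score at or below minus 3 SD of library scores, with starting-brightness B-score within 2 SD, cut at about -4.2 in these data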;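 further: channel flux triggered by added potassium and thallium sulfate stimulus; B-score of peak minus minimum fluorescence over baseline after thallium stimulus; more negative B-score means stronger Kir2.1 block with less thallium influx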
TRPC4 block = inhibitors of mouse TRPC4 channel, primary screen, Fluo4 calcium, HEK293 TRPC4beta/mu-opioid cells. Short transient receptor potential channel 4 (Mus musculus), Q9QUQ5. DAMGO-evoked Fluo4 calcium flux; active compounds read low. B-score at 10 µM. actives 0.39% (n = 300,000);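 active means B-score over 3 SD under the library average, no early fluorescence shift, positive overall ratio signal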
Target sequence (Q9QUQ5 whole entry, looked up): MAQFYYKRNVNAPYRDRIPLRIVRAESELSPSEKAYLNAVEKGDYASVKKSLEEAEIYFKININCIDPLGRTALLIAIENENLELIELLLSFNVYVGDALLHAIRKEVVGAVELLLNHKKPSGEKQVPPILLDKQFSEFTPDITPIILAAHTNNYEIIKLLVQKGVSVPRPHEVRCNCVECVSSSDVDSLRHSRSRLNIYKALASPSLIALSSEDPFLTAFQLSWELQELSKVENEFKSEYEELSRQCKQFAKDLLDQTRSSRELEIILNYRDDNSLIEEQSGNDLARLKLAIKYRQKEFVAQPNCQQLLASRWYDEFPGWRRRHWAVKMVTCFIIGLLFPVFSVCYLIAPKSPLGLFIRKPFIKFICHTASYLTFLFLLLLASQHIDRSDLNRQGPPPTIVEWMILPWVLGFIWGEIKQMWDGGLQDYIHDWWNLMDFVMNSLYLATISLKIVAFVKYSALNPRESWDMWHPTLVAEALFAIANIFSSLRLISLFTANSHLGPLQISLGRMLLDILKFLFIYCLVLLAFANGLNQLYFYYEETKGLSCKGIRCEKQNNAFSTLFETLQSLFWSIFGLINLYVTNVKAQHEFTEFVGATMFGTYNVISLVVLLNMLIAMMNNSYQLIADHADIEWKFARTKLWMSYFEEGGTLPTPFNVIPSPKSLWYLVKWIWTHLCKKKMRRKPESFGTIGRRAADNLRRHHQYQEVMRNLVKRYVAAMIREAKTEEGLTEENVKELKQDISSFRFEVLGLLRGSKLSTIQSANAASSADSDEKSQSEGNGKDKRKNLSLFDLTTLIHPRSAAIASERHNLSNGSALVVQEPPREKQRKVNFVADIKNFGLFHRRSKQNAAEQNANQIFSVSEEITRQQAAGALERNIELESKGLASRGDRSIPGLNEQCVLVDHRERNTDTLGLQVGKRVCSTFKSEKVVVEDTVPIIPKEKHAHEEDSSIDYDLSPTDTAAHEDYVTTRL
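Material: HEK293 cells with stable TRPC4beta plus mu-opioid receptor expression; probe or stimulus: DAMGO in two steps, submaximal then maximal; technique: Fluo4 calcium fluorescence by kinetic imaging, 5 s 1 Hz baseline; measure: integrated fluorescence ratio relative to baseline, converted to per-well B score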
TRPC6 inhibitor = mouse TRPC6 channel inhibitors, primary screen, cell-based, HEK293, membrane potential dye. Short transient receptor potential channel 6 (Mus musculus), Q61143. ACh-evoked depolarization; active compounds read low. B-score at 10 µM. actives 1.1% (n = 310,000). AID 2553, 2010;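 active means B-score under library mean minus 3 SD, initial fluorescence not abnormally high, positive integrated signal ratio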;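 further: B-score derived from integrated fluorescence ratio over the kinetic read; more negative B-score means stronger inhibition of depolarization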
TRPC4 act = activators of mouse TRPC4 channel, primary screen, Fluo4 calcium, HEK293 TRPC4beta/mu-opioid cells; B-score at 10 µM; actives 0.49% (n = 310,000); Fluo4 calcium fluorescence; active compounds read high; Short transient receptor potential channel 4 (Mus musculus), Q9QUQ5;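 active means B-score above 5 SD of library B-scores, and initial fluorescence ratio not above library mean plus 5 SD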;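 further: positive B-score marks a calcium rise read as TRPC4 activation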
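Technique: kinetic Fluo4 calcium fluorescence; Test system: TRPC4beta and mu-opioid receptor HEK293 stable cells; Measure: B-scored integrated calcium fluorescence ratio; Benchmarks: low control buffer alone, high control maximal DAMGO; Schedule: 45 min room-temperature Fluo4 loading, 110 s read.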
TRPC4 potent = positive allosteric modulators of TRPC4, primary screen, cell-based, mouse TRPC4beta, HEK293 mu-opioid, Fluo-4 calcium; Short transient receptor potential channel 4 (Mus musculus), Q9QUQ5; DAMGO EC20, Fluo-4 Ca2+ flux; active compounds read high; B-score at 10 µM; actives 0.42% (n = 310,000);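 active means B-score of calcium response area above 5 SD of library B-scores, with initial fluorescence ratio within 5 SD of library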;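 further: B-score of integrated fluorescence ratio over time as area under calcium response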
TRPC6 activator = mouse TRPC6 channel activators, primary screen, cell-based, HEK293, membrane potential dye | Short transient receptor potential channel 6 (Mus musculus), Q61143 | AID 2550, 2010 | B-score at 10 µM | actives 0.13% (n = 310,000) | HEK293-TRPC6 membrane potential dye fluorescence; active compounds read high;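 active means B-score of the integrated fluorescence ratio above library mean plus 3 SD, and starting fluorescence ratio within library mean plus 5 SD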;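 further: higher score means more depolarization so channel activation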
HEK293 TRPC6 ctr = parental HEK293 membrane potential modulation, confirmation, counter-screen for TRPC6 modulator project, cell-based. shares compounds with TRPC6 inhibitor. membrane potential dye fluorescence. membrane potential signal change, % at 10 µM. actives 51% (n = 2,400). AID 488924, 2010;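 active means membrane potential signal moves up or down beyond 5 SD from buffer-only wells, on both duplicate plates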
HEK293 MPD ctr 2 = second check of TRPC6 modulator effects in parental HEK293 cells | inhibition, % at 10 µM | shares compounds with TRPC6 inhibitor | membrane potential dye fluorescence; after compound, maximal acetylcholine stimulation | actives 14% (n = 2,400);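 active means membrane potential signal drops by more than 5 SD from the mean control signal, in both duplicate plates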;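 further: plate controls were acetylcholine ECmax control wells for no effect and buffer only wells for full effect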
TRPC4 ctr mod = TRPC4 modulation by TRPC6 hit compounds, confirmation, selectivity assay for TRPC6 modulator project, cell-based, HEK293 TRPC4/mu-opioid, membrane potential dye, mouse. actives 69% (n = 2,400). shares compounds with TRPC6 inhibitor. AID 488927, 2010. membrane potential fluorescence. percent change from control (negative = decrease, positive = increase), % at 10 µM;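 active means membrane potential signal moved up or down beyond 5 SD of buffer control wells, in both duplicate plates, actives on both sides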;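 further: plate controls were assay buffer wells for no effect and DAMGO maximal-effect wells for full effect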
TRPC4/MOR inh 2 = second check of whether TRPC6 modulators also affect mouse TRPC4 | HEK293 TRPC4/mu-opioid, membrane potential dye fluorescence; stimulated with maximal-effect DAMGO | inhibition, % at 10 µM | AID 488928 | actives 55% (n = 2,400) | shares compounds with TRPC6 inhibitor;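 active means drop in membrane potential signal beyond 5 SD of the control wells in both duplicate plates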;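 further: TRPC4 counter screen for TRPC6 hits run under conditions tuned for TRPC6 not TRPC4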
TRPC6 inh conf = mouse TRPC6 channel inhibitors, confirmation, HEK293 cells, membrane potential dye, duplicate; shares compounds with TRPC6 inhibitor; actives 43% (n = 3,300); ACh-evoked depolarization; inhibition, % at 10 µM;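 active means fluorescence ratio falls more than 5 SD below the full-stimulation control mean, in both duplicate runs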;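 further: integrated fluorescence ratio of peak minus minimum over baseline after agonist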
TRPC6 act conf = mouse TRPC6 channel activators, confirmation, HEK293 cells, membrane potential dye, duplicate; activation, % at 10 µM; actives 11% (n = 2,800); shares compounds with TRPC6 inhibitor; AID 488961, 2010; HEK293-TRPC6 membrane potential dye fluorescence, FDSS;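 active means ratio signal rise beyond 5 SD above unstimulated control wells' mean, seen in both duplicate runs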;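 further: plate controls were buffer EC0 wells for no effect and acetylcholine ECmax response for full effect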
The depositor's hits bear a star; i = inactive; · = no result shown; ! = not confirmed by another sample.

SMILES	Kir21 block	TRPC4 block	TRPC6 inhibitor	TRPC4 act	TRPC4 potent	TRPC6 activator	HEK293 TRPC6 ctr	HEK293 MPD ctr 2	TRPC4 ctr mod	TRPC4/MOR inh 2	TRPC6 inh conf	TRPC6 act conf
CCN(CC)c1ccc(CN2CCC(C(=O)NCc3ccc(C)cc3)CC2)cc1	-0.57	i	-5.09*	i	i	i	i	i	i	77.0%*	57.5%*	i
CCc1sc(C(=O)N2CCN(c3ccc(F)cc3)CC2)cc1C	1.44	i	i	i	i	i	·	·	·	·	·	·
CC(C)NC(=O)CCc1nc2cccnc2n1-c1ccccc1	0.79	i	-5.86*	i	i	i	i	i	i	i	i	i
CCN(CC(=O)NC(=O)Nc1ccccc1F)Cc1ccccc1	0	i	i	i	i	i	·	·	·	·	·	·
CCCSc1ccc(C(=O)Nc2ccc(Cl)cc2)cn1	-0.89	i	i	i	i	i	·	·	·	·	·	·
O=C(/C=C/NNC(=O)c1ccc(Br)cc1)c1ccccc1	-0.89	i	i	i	i	i	·	·	·	·	·	·
CN(C)c1ccc(/C=C/C=C2/SC(=S)N(c3ccccc3)C2=O)cc1	-0.65	·	i	i	i	i	·	·	·	·	·	·
C(=N\Nc1ncnc2sc3c(c12)CCC3)/c1ccncc1	-1.51	i	i	i	i	i	·	·	·	·	·	·
COc1ccc(Nc2nc(NCC3CCCO3)nc(N)c2[N+](=O)[O-])cc1 (stereo unspecified)	0.73	i	i	i	i	i	·	·	·	·	·	·
COC(=O)C1=NN(C(=O)c2ccc(C)cc2)C(O)(c2ccc(Cl)cc2)C1 (stereo unspecified)	-0.43	i	-6.6*	102*	i	34*	421.0%*	i	82.0%*	i	77.0%*	298.5%*
CCCCOc1ccc(C2=CSC3=NCCN23)cc1[N+](=O)[O-]	-1.46	i	-5.13*	i	i	i	-75.0%*	i	-20.5%*	43.5%*	44.5%*	i
Fc1ccc(C(c2nnnn2Cc2cccs2)N2CCN(C3CCCC3)CC2)cc1 (stereo unspecified)	-0.22	i	i	i	i	i	·	·	·	·	·	·
COc1cc2nc(N3CCNCC3)nc(N)c2cc1OC	-0.03	i	-11.2*	i	i	i	-246.5%*	91.5%*	-38.0%*	53.0%*	64.0%*	i
O=C(O)/C=C/c1cn(-c2ccccc2)nc1-c1ccc2c(c1)OCCO2	0.04	i	i	i	i	i	·	·	·	·	·	·
NC(=O)CCCn1c(C(=O)c2ccc(Cl)cc2)c2ccc(C(F)(F)F)cc2[n+]1[O-]	0.15	i	i	i	i	i	·	·	·	·	·	·
CCNc1nc(CN2CCCCC2)nc2scc(-c3ccccc3)c12	-3.04	i	-5.83*	i	i	i	i	i	i	39.0%*	i	i
COc1ccc2c(c1)S/C(=C\C(=O)c1ccncc1)N2C	-0.59	i	-5.91*	i	i	i	100.5%*	i	-67.0%*	34.5%*	i	i
COCc1ccc(CN2CCCC(C(=O)Nc3ccccc3-c3ccc(OC)cc3)C2)o1 (stereo unspecified)	-0.47	i	i	i	i	i	·	·	·	·	·	·
CC1CCN(CC(C)OC(=O)c2ccc3c(c2)OCCO3)CC1 (stereo unspecified)	-1.61	i	-5.18*	i	i	i	120.0%*	i	15.0%*	i	i	·
COc1nc(C)nc2c1sc1nc3c(cc12)COC(C)(C)C3	1.17	i	-6.42*	i	i	i	i	i	-11.5%*	i	i	i
S=C(NCCc1ccc(Cl)cc1)NC1CC1	2.38	i	i	i	i	i	·	·	·	·	·	·
Cc1ccccc1C([O-])=Nc1ccc[n+](-c2nc3ccccc3nc2NS(=O)(=O)c2ccccc2)c1	-0.62	i	i	i	i	i	·	·	·	·	·	·
CN(C)c1cc(N/N=C/c2ccccc2C(F)(F)F)nc(N(C)C)n1	2.6	i	-5.07*	i	i	i	i	i	i	i	i	i
CCOc1nc2cnccc2n(CC(=O)Nc2ccccc2C(=O)OC)c1=O	0.2	i	i	i	i	i	·	·	·	·	·	·
Cc1ccc(-n2cc(CN3CCNC(=O)CC3)c(-c3cccc(C)c3)n2)cc1	0	i	i	i	i	i	·	·	·	·	·	·
CC(C)C(=O)Nc1cccc(C(=O)Nc2ccc(S(=O)(=O)Nc3nccs3)cc2)c1	-1.25	i	i	i	i	i	·	·	·	·	·	·
COc1ccc(Nc2nc(C(F)(F)F)nc(C)c2C#N)cc1	1.38	i	i	i	i	i	·	·	·	·	·	·
